In ChEMBL document CHEMBL4346667 (Eur J Med Chem, 2019):
The source made the active and inactive calls. The calls are words filed in the database; no cut-off is given here.

Key:
MCF7 [1] = test: Induction of apoptosis in human MCF7 cells at 1 uM after 48 hrs by Annexin V-FITC/propidium iodide staining-based flow cytometric analysis; format: functional, cell-based
Outline: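 Log-phase cells were seeded and treated after adhering, for 48 h in cycles of 6 h on and 6 h off. Cells were stained with annexin V (1 µg/mL) and PI (0.5 µg/mL) in Ca2+-enriched binding buffer for 15 min in the dark at room temperature. 10,000 events were read by flow cytometry (FL1 vs FL2). Apoptosis was the sum of early and late stages. At least three repeats.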

MCF7 [2] = test: Induction of apoptosis in human MCF7 cells assessed as necrotic cells at 25 uM after 6 hrs by Annexin V-FITC/propidium iodide staining-based flow cytometric analysis (reference value: 0.5%); format: functional

## COc1cc([C@@H]2c3cc4c(cc3[C@@H](O[C@@H]3O[C@@H]5CO[C@@H](C)O[C@H]5[C@H](O)[C@H]3O)[C@H]3COC(=O)[C@H]23)OCO4)cc(OC)c1O [ETOPOSIDE]
MCF7 [1]
  Activity: inactive
MCF7 [2]
  Activity: 0.8%
